Ecoli rRNA inh = inhibitors of bacterial rRNA selective over humanized ribosomes; E. coli WT GFP vs humanized-ribosome RFP mutants, fluorescence, 24 h; active compounds read low; DMSO median 0, no signal -100; GFP signal change (wild-type ribosome), % (test concentration not listed); 350,000 tested, 1.6% active; AID 720706;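 active means significant combined selectivity score with lowered wild-type GFP, culture density cut under 30%, mutant RFP and density less affected; inactive means any of these conditions unmet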
DENV2 CPE = DENV2-induced cell death inhibition. DENV2-infected cells, cytopathic effect rescue, plate reader. AID 651640. 350,000 tested, 1.7% active. CPE inhibition, % at 9.99 µM; in the data active means CPE inhibition above about 20%, passing the limit was not always enough; inconclusive means no clear call, values can overlap the other calls; tested in BHK-21 cells
PGC1a acetyl inh = modulators of PGC1a acetylation. U2OS PGC1a acetylation, AlphaScreen anti-acetyl-lysine; with virally co-expressed GCN5 acetyltransferase. inhibition, % at 15.6 µM. 350,000 tested, 0.17% active. AID 651687;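 active means every replicate shows inhibition of at least 40%; inconclusive means mean inhibition at least 40% but some replicate below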
PglD DTNB = blocks C. jejuni PglD acetyltransferase activity | AID 602405 | purified PglD enzyme, DTNB colorimetric CoA detection | 360,000 tested, 0.098% active | inhibition, % at 12.5 µM; in the data active means inhibition above about 16%, passing the limit was not always enough; inconclusive means no clear call, values can overlap the other calls
FN deposit inh = fibronectin deposition inhibition | 350,000 tested, 0.086% active | inhibition, % at 12.6 µM | AH1F fibroblasts, Alexa488-fibronectin deposition fluorescence, overnight;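 active means mean inhibition across replicates of 30% or more, regardless of how many single replicates reach that level; inconclusive means mean under 30% yet at least half of replicates reach 30%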
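Assay system: AH1F fibroblasts assembling fluorescent fibronectin matrix; Amount: 10000 AH1F cells per well; Buffer or medium: DMEM, 2% serum; Probe or stimulus: Alexa488-fibronectin, 24 nM final in well; Doses: single compound dose, delivered by pin transfer; Incubation: 1 h adhesion, overnight exposure; Measured by: fluorescence 485/525 nm; Read-out: fibronectin deposition inhibition.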
HIV Env fusion = HIV envelope-mediated fusion inhibition. inhibition, % at 12.3 µM. HeLa-JRFL Env/CEM21 cell fusion, luciferase. AID 651610. 360,000 tested, 1.1% active;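 active means mean replicate inhibition score of at least 50 and every replicate individually at or above 50; inconclusive means only one of the two criteria met; inactive means mean below 50 and not all replicates reaching 50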
Numbers stand for hits; [ ] = another dose, or the depositor's remark. Hits are enriched below; roughly 3.5% of the tested compounds scored in any of these assays.

How did C[C@@H]1CN([C@H](C)CO)C(=O)c2cccc(NC(=O)c3ccncc3)c2O[C@H]1CN(C)S(=O)(=O)c1ccc(Cl)cc1 do in these assays?
Ecoli rRNA inh: inactive; DENV2 CPE: inactive; PGC1a acetyl inh: inactive; PglD DTNB: inactive

How did COc1ccc(NC(=O)N2C[C@H]3[C@@H](c4ccccc42)[C@@H](CO)N3C(=O)C2CC2)cc1 do in these assays?
Ecoli rRNA inh: inactive; DENV2 CPE: inactive; PGC1a acetyl inh: inactive; PglD DTNB: inactive

What do the screens show for `CC(C)CC#Cc1ccc2c(c1)O[C@@H](CN(C)Cc1ccc3c(c1)OCO3)[C@@H](C)CN([C@H](C)CO)S2(=O)=O`?
Ecoli rRNA inh: inactive; DENV2 CPE: inactive; PGC1a acetyl inh: inactive; PglD DTNB: inactive; FN deposit inh: inactive; HIV Env fusion: inactive

Results for N#C[C@@H]1[C@H](c2ccc(-c3cccc(F)c3)cc2)[C@H](CO)N1C(=O)c1cccnc1 ?
Ecoli rRNA inh: inactive; DENV2 CPE: inactive; PGC1a acetyl inh: inactive; PglD DTNB: inactive; FN deposit inh: inactive; HIV Env fusion: 66[16.7 µM]

What do the screens show for `Cc1cc(OC(C(=O)O)c2ccccc2)c2c(C)c(Cc3ccccc3)c(=O)oc2c1` (stereo not drawn)?
Ecoli rRNA inh: -24; DENV2 CPE: inactive; PGC1a acetyl inh: inactive; PglD DTNB: inactive; FN deposit inh: inactive; HIV Env fusion: inactive

What do the screens show for `CC(C)C[C@H]1CNC(=S)N1CC1CCCN1C[C@H](Cc1ccc(O)cc1)N1C[C@H](Cc2ccccc2)N(CC2CCCCCC2)C1=S` (stereo partly drawn)?
Ecoli rRNA inh: inactive; DENV2 CPE: inactive; PGC1a acetyl inh: inactive; PglD DTNB: inactive; FN deposit inh: inactive; HIV Env fusion: 58

Results for COc1ccccc1S(=O)(=O)N[C@H]1CC[C@H](CC(=O)N2CCN(C)CC2)O[C@H]1CO ?
Ecoli rRNA inh: inactive; DENV2 CPE: inactive; PGC1a acetyl inh: inactive; PglD DTNB: inactive; FN deposit inh: inactive; HIV Env fusion: 62[16.7 µM]

How did O=C(C1CCC1)N1C[C@@H]2[C@H](c3ccccc31)[C@H](CO)N2C(=O)Cc1ccccn1 do in these assays?
Ecoli rRNA inh: inactive; PGC1a acetyl inh: inactive; PglD DTNB: inactive; FN deposit inh: inactive

Results for CCCN(C)C[C@H]1OCCCC[C@@H](C)Oc2ccc(NC(=O)Nc3ccc(C(F)(F)F)cc3)cc2C(=O)N([C@H](C)CO)C[C@H]1C ?
Ecoli rRNA inh: inactive; DENV2 CPE: inactive; PGC1a acetyl inh: inactive; PglD DTNB: inactive; HIV Env fusion: inactive

Results for CC(C)CC#Cc1ccc2c(c1)O[C@H](CN(C)C(=O)C1CCOCC1)[C@@H](C)CN([C@@H](C)CO)S2(=O)=O ?
Ecoli rRNA inh: inactive; DENV2 CPE: inactive; PGC1a acetyl inh: inactive; PglD DTNB: inactive; HIV Env fusion: inactive

How did CCOC(=O)c1[nH]c2ccccc2c1NC(=O)c1ccc2c(c1)OCO2 do in these assays?
Ecoli rRNA inh: inactive; DENV2 CPE: 40; PGC1a acetyl inh: inactive; PglD DTNB: inactive; FN deposit inh: inactive; HIV Env fusion: inactive

How did COc1ccc(C(=O)Nc2ccccc2C(=O)N/N=C/c2ccccn2)cc1OC do in these assays?
Ecoli rRNA inh: inactive; DENV2 CPE: inactive; PGC1a acetyl inh: inactive; PglD DTNB: inactive; FN deposit inh: inactive; HIV Env fusion: inactive

Results for CCOC(=O)CCCCCC(=O)Nc1ccc2c(c1)CC(=O)N([C@@H](C)CO)C[C@H](C)[C@@H](CN(C)C(=O)Nc1ccc3c(c1)OCO3)O2 ?
Ecoli rRNA inh: inactive; DENV2 CPE: 45.9; PGC1a acetyl inh: inactive; PglD DTNB: inactive; FN deposit inh: inactive; HIV Env fusion: inactive

Results for C[C@@H]1CN([C@@H](C)CO)S(=O)(=O)c2ccc(C#CC3CC3)cc2O[C@H]1CN(C)C(=O)C1CC1 ?
Ecoli rRNA inh: inactive; DENV2 CPE: inactive; PGC1a acetyl inh: inactive; PglD DTNB: inactive; FN deposit inh: inactive; HIV Env fusion: inactive

Results for CN(C)CC(=O)N1[C@@H](C#N)[C@@H](c2ccc(C#CC3CCCC3)cc2)[C@@H]1CO ?
Ecoli rRNA inh: inactive; DENV2 CPE: 39; PGC1a acetyl inh: inactive; PglD DTNB: inactive; FN deposit inh: inactive; HIV Env fusion: inactive

What do the screens show for `O=C(C[C@H]1CC[C@H]2[C@@H](COC[C@H](O)CN2S(=O)(=O)c2ccccc2)O1)Nc1ccc(-c2ccccc2)cc1`?
Ecoli rRNA inh: inactive; DENV2 CPE: inactive; PGC1a acetyl inh: inactive; PglD DTNB: inactive; FN deposit inh: inactive

What do the screens show for `O=C(O)C[C@@H]1C[C@@H]2c3cc(NC(=O)CC4CC4)ccc3O[C@@H]2[C@H](CO)O1`?
Ecoli rRNA inh: inactive; DENV2 CPE: 30; PGC1a acetyl inh: inactive; PglD DTNB: inactive; FN deposit inh: inactive; HIV Env fusion: inactive

What do the screens show for `C[C@@H]1CN([C@@H](C)CO)C(=O)c2cc(NC(=O)Cc3cn(C)c4ccccc34)ccc2O[C@H]1CN(C)C(=O)NC1CCCCC1`?
Ecoli rRNA inh: inactive; DENV2 CPE: 24; PGC1a acetyl inh: inactive; PglD DTNB: inactive; FN deposit inh: inactive; HIV Env fusion: inactive

What do the screens show for `Cc1noc(C)c1S(=O)(=O)Nc1ccc2c(c1)C(=O)N([C@@H](C)CO)C[C@H](C)[C@H](CN(C)C(=O)C1CCCCC1)OCCCC[C@H](C)O2`?
Ecoli rRNA inh: inactive; DENV2 CPE: inactive; PGC1a acetyl inh: inactive; PglD DTNB: inactive; HIV Env fusion: inactive

How did CC1CC1C(=O)OCC(=O)Nc1ccc(N=Nc2ccccc2)cc1 (stereo not drawn) do in these assays?
Ecoli rRNA inh: -18.4; DENV2 CPE: inactive; FN deposit inh: inactive; HIV Env fusion: inactive

How did C/C=C/c1ccc([C@H]2[C@@H](CO)N(C(=O)c3cnccn3)C23CN(C(C)=O)C3)cc1 do in these assays?
Ecoli rRNA inh: inactive; DENV2 CPE: inactive; PGC1a acetyl inh: inactive

Results for CC(NC(=O)CN1CCN(c2cccc(Cl)c2)CC1)c1ccccc1 (stereo not drawn) ?
Ecoli rRNA inh: -28.1; DENV2 CPE: 44.2; PGC1a acetyl inh: inactive; PglD DTNB: inactive; FN deposit inh: inactive; HIV Env fusion: inactive

What do the screens show for `CCC(=O)Nc1ccc2c(c1)C(=O)N(C)C[C@H](OC)[C@@H](C)CN(C(=O)CC)[C@H](C)CO2`?
Ecoli rRNA inh: inactive; PGC1a acetyl inh: inactive; FN deposit inh: inactive; HIV Env fusion: inactive

How did COc1ccc2c3c([nH]c2c1)[C@@H](CO)N(C(=O)Nc1ccc(F)cc1)CC31CCN(S(=O)(=O)c2ccccc2)CC1 do in these assays?
Ecoli rRNA inh: inactive; DENV2 CPE: 71; PGC1a acetyl inh: inactive

What do the screens show for `COc1cc2c(cc1OC)CN(C(=O)c1sc(-c3cnccn3)nc1C)CC2`?
Ecoli rRNA inh: inactive; DENV2 CPE: inactive; PGC1a acetyl inh: inactive; FN deposit inh: inactive; HIV Env fusion: inactive

What do the screens show for `Cc1ncccc1C(=O)N1CCCC(C(=O)c2ccc3c4c(cccc24)CC3)C1` (stereo not drawn)?
DENV2 CPE: inactive; FN deposit inh: inactive; HIV Env fusion: 90

How did CCC(=O)N1C[C@H](C)[C@@H](OC)CN(C)C(=O)c2ccc(NC(=O)C3CC3)cc2OC[C@@H]1C do in these assays?
Ecoli rRNA inh: inactive; DENV2 CPE: 40; PGC1a acetyl inh: inactive; FN deposit inh: inactive

How did COCC(=O)NC[C@@H]1[C@H](c2ccc(C3=CCCC3)cc2)[C@@H](CO)N1C(=O)C1CC1 do in these assays?
Ecoli rRNA inh: inactive; DENV2 CPE: inactive; PGC1a acetyl inh: inactive; PglD DTNB: inactive; FN deposit inh: inactive

Results for C[C@@H]1CN([C@H](C)CO)C(=O)c2cc(-c3ccccc3)cnc2O[C@H]1CN(C)Cc1ccccn1 ?
Ecoli rRNA inh: inactive; DENV2 CPE: inactive; PGC1a acetyl inh: inactive; PglD DTNB: inactive; FN deposit inh: inactive; HIV Env fusion: inactive

How did CCC1NC(=O)c2ccccc2N1c1cccc(Cl)c1 (stereo not drawn) do in these assays?
Ecoli rRNA inh: -45; DENV2 CPE: inactive; PGC1a acetyl inh: inactive; PglD DTNB: inactive; FN deposit inh: inactive; HIV Env fusion: inactive

Compound activity (PubChem BioAssay)
